Measurements taken from ChEMBL document CHEMBL1123198, “Stereoselective syntheses of the trans-decahydroquinoline-5-carboxylic acid epimers. Diastereomeric zwitterionic probes of gamma-aminobutyric acid related biological properties in vitro and in vivo” (1986).

What was measured:
Rattus norvegicus = organism: Rattus norvegicus; assay: Cyclic AMP accumulation in Rat brain cerebral cortical slices by the compound, activity expressed as % conversion; assay type: functional
Outline: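 Rat cerebral cortical slices were used for cAMP accumulation. cAMP was isolated by double-column chromatography. Values are means of two experiments, each run in duplicate.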

[1] = target: T1, GABA-A receptor; anion channel (Rattus norvegicus) (UniProt O09028+P15431+P18506+P18508+P19969+P20236+P23574+P23576+P28471+P28473+P30191+P62813+P63079+P63138+Q91ZM7+Q9ES14); assay: Displacement of [3H]diazepam binding in rat brain membranes; assay type: cell membranes; design: unit not given here
Outline: (§1)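 [3H]Diazepam binding, alone and GABA-activated, was measured in brain membranes. Nonspecific binding was taken with 1 µM unlabelled diazepam. Values are means of two experiments, each in duplicate.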

[2] = target: T1, GABA-A receptor; anion channel (Rattus norvegicus); assay: Displacement of [3H]-GABA from Gamma-aminobutyric acid A receptor in rat brain membranes; assay type: cell membranes; design: concentration or dose not given beside the values
Outline: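 GABA-A binding used [3H]GABA as ligand, with nonspecific binding taken in 1 mM unlabelled GABA. Values are means of three experiments, each in duplicate; standard error of the means was below 10%.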

[3] = target: GABA transporter (Rattus norvegicus) (UniProt P31647+P23978+P31646+P48056); assay: Inhibition of [3H]GABA uptake from rat brain membranes; assay type: functional, cell membranes; details: Membrane, concentration not given here
Outline: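 High-affinity [3H]GABA uptake was measured into rat brain synaptosomes. Values are means of two experiments.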

[4] = target: GABA B receptor (Rattus norvegicus) (UniProt Q9Z0U4+O88871); assay: Displacement of [3H]-GABA from Gamma-aminobutyric acid type B receptor in rat brain membranes; assay type: cell membranes; design: concentration or dose not given beside the values
Outline: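 GABA-B binding: rat brain membranes were incubated with [3H]GABA plus 40 µM isoguvacine to block GABA-A sites. Nonspecific binding was defined with 100 µM baclofen. Values are means of three experiments, each in duplicate; standard errors were below 20%.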

[5] = target: T1, GABA-A receptor; anion channel (Rattus norvegicus); assay: Displacement of [35S]TBPS from GABA-A receptor of rat brain membranes; assay type: cell membranes; design: concentration or dose not given beside the values; details: Membrane
Outline: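 [35S]TBPS binding assay with nonspecific binding defined by 10 µM unlabelled TBPS. Values are means of two experiments, each in duplicate.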

[6] = target: T1, GABA-A receptor; anion channel (Rattus norvegicus); assay: Displacement of GABA activated [3H]diazepam binding in rat brain membranes; assay type: cell membranes; outline: as §1
Mus musculus [7] = assay: Convulsant effect on ICV administration in mice at 100 ug; assay type: functional
Outline: (§2)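 Mice under halothane anaesthesia got a 4 µL injection into the left ventricle at 25, 50 or 100 µg, with saline controls. Mice sat in a 1-L beaker and were watched for seizures from 2 min after injection, and for behaviour over 40 min. A seizure counted when tonic-clonic convulsions occurred and the mouse fell on its flank. Read-out: mice convulsing/mice tested, and seizure duration in min (mean ± SEM).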

Mus musculus [8] = assay: Reversal of convulsant effect by Diazepam pretreatment (5 mg/kg) at 100 ug ICV dose, 4/4 mice affected; assay type: functional
Mus musculus [9] = assay: Convulsant effect on ICV administration in mice at 50 ug; assay type: functional; outline: as §2
Mus musculus [10] = assay: Reversal of convulsant effect by Diazepam pretreatment (2 mg/kg) at 100 ug ICV dose, 5/5 mice affected; assay type: functional
Mus musculus [11] = assay: Convulsant effect on ICV administration in mice at 100microg, 5/5 mice affected; assay type: functional; outline: as §2
Mus musculus [12] = organism: Mus musculus; assay: Reversal of convulsant effect by Diazepam pretreatment at 100 ug ICV dose, 5/5 mice affected; assay type: functional
Mus musculus [13] = assay: Convulsant effect on ICV administration in mice at 50microg, 5/5 mice affected; assay type: functional; outline: as §2
Mus musculus [14] = assay: Convulsant effect on ICV administration in mice at 25microg, 0/5 mice affected; assay type: functional; outline: as §2
Mus musculus [15] = assay: Reversal of convulsant effect by Diazepam pretreatment (10 mg/kg) at 100 ug ICV dose, 0/5 mice affected; assay type: functional
Mus musculus [16] = assay: Convulsant effect on ICV administration in mice at 50microg, 1/6 mice affected; assay type: functional; outline: as §2
Mus musculus [17] = assay: Reversal of convulsant effect by Diazepam pretreatment (2 mg/kg) at 100 ug ICV dose, 4/4 mice affected; assay type: functional
Mus musculus [18] = assay: Reversal of convulsant effect by Diazepam pretreatment (5 mg/kg) at 100 ug ICV dose, 5/5 mice affected; assay type: functional
Mus musculus [19] = assay: Reversal of convulsant effect by Diazepam pretreatment (10 mg/kg) at 100 ug ICV dose, 0/6 mice affected; assay type: functional
[20] = target: T1, GABA-A receptor; anion channel (Rattus norvegicus); details: Brain, Brain membranes
[21] = target: T1, GABA-A receptor; anion channel (Rattus norvegicus); details: Brain, Brain membranes; remark: listed apart in the source
[22] = target: T1, GABA-A receptor; anion channel (Rattus norvegicus); assay: Displacement of [3H]diazepam binding to rat brain membranes at 100 uM concentration; assay type: cell membranes; details: Membrane; outline: as §1
[23] = target: T1, GABA-A receptor; anion channel (Rattus norvegicus); assay: Displacement of GABA activated [3H]diazepam binding in rat brain membranes at 100 uM; assay type: cell membranes; outline: as §1

GABA transporter (Rattus norvegicus), sequence (P31646 whole entry, looked up): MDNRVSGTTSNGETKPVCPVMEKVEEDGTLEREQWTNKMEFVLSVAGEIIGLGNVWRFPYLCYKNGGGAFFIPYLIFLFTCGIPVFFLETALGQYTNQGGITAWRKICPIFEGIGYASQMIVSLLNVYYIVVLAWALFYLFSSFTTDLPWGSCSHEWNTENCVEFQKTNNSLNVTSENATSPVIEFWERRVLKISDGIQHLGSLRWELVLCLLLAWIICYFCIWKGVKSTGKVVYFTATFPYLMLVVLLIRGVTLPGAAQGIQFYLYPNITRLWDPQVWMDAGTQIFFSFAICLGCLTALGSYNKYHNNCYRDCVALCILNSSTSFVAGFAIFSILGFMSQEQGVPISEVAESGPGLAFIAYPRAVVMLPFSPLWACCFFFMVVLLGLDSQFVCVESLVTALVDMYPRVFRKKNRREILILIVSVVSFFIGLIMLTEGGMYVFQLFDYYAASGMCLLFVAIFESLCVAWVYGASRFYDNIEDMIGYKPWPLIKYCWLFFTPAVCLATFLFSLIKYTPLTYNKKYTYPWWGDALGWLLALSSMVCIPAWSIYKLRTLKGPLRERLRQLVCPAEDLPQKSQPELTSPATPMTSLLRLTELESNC
GABA transporter (Rattus norvegicus), sequence (P31647 whole entry, looked up): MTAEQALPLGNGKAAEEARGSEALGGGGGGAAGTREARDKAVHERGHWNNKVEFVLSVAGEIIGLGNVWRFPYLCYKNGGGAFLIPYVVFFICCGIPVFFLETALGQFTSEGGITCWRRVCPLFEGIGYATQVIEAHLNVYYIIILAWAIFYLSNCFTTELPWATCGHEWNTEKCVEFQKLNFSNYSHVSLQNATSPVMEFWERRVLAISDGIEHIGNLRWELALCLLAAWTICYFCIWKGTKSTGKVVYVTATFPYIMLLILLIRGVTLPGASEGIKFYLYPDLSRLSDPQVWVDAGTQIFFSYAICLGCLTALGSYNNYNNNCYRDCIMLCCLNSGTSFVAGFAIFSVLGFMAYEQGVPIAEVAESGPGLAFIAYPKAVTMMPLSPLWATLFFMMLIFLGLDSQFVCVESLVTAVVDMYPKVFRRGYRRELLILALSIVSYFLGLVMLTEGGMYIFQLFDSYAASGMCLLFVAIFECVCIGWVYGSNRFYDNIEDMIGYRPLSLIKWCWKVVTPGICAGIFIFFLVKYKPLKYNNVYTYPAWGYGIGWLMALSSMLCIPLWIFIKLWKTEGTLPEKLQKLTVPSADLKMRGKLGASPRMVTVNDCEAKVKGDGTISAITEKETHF
GABA transporter (Rattus norvegicus), sequence (P48056 whole entry, looked up): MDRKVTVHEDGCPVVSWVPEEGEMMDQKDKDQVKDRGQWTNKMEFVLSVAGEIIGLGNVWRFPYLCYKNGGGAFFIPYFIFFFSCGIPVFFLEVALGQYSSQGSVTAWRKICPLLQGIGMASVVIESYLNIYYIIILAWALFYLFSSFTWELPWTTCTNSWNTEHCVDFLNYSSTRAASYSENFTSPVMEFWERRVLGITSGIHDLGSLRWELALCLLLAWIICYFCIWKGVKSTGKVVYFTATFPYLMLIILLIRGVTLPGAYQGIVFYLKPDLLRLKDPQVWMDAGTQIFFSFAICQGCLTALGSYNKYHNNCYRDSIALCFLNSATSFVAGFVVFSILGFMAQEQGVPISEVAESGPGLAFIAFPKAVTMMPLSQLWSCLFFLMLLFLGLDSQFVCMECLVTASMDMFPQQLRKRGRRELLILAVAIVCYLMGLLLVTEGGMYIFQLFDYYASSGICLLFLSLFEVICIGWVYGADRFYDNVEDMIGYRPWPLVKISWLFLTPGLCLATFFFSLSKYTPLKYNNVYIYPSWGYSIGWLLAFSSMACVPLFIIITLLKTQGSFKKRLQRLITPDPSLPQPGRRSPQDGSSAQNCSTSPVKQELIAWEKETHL

CC(C)NCC(O)c1ccc(O)c(O)c1.O=C(O)[C@@H]1CCCC2NCCCC21 (stereo in doubt; form 2)
Conversion (Rattus norvegicus): 0.86%

O=C(O)[C@@H]1CCCC2NCCCC21 (stereo in doubt; form 2)
Binding affinity (spec bound mg-1) [1]: 32 | Displacement [2]: < 10% | inhibition [3]: 15% | Displacement [4]: < 10% | Displacement [5]: < 5% | Binding affinity (spec bound mg-1) [6]: 59.4

O=C(O)[C@@H]1CCCC2NCCCC21 (stereo in doubt; 3) [listing 1 of 2 here]
Duration of seizure (Mus musculus [7]): 26.5 min | Tonic-clonic seizure (Mus musculus [8]): 4 | Duration of seizure (Mus musculus [9]): 9.5 min | Tonic-clonic seizure (Mus musculus [10]): 5 | Tonic-clonic seizure (Mus musculus [11]): 5 | Tonic-clonic seizure (Mus musculus [12]): 5 | Tonic-clonic seizure (Mus musculus [13]): 5 | Tonic-clonic seizure (Mus musculus [14]): 0 | Tonic-clonic seizure (Mus musculus [15]): 0

CC(C)NCC(O)c1ccc(O)c(O)c1.O=C(O)[C@@H]1CCCC2NCCCC21 (stereo in doubt; form 5)
Conversion (Rattus norvegicus): 0.8%

O=C(O)C1CCCC2NCCCC21 (trans isomer)
Binding affinity (spec bound mg-1) [1]: 35 | Duration of seizure (Mus musculus [7]): 11.7 min | Tonic-clonic seizure (Mus musculus [16]): 1 | Displacement [2]: 43% | Duration of seizure (Mus musculus [9]): 0.8 min | inhibition [3]: < 5% | Displacement [4]: 38% | Tonic-clonic seizure (Mus musculus [17]): 4 | Displacement [5]: < 5% | Tonic-clonic seizure (Mus musculus [11]): 5 | Tonic-clonic seizure (Mus musculus [12]): 5 | Tonic-clonic seizure (Mus musculus [14]): 0 | Tonic-clonic seizure (Mus musculus [18]): 5 | Binding affinity (spec bound mg-1) [6]: 65.5 | Tonic-clonic seizure (Mus musculus [19]): 0

CC(C)NCC(O)c1ccc(O)c(O)c1.NCC(CC(=O)O)c1ccc(Cl)cc1.O=C(O)C1CCCC2NCCCC21 (stereo not given)
Conversion (Rattus norvegicus): 2.65%

CC(C)NCC(O)c1ccc(O)c(O)c1.O=C(O)[C@@H]1CCCC2NCCCC21 (stereo not given)
Binding affinity (spec bound mg-1) [20]: 0.91

NCC(CC(=O)O)c1ccc(Cl)cc1 (stereo not given) [BACLOFEN]
Displacement [2]: 15% | Displacement [4]: 100% | Conversion (Rattus norvegicus): 0.2%

CC(C)NCC(O)c1ccc(O)c(O)c1 (stereo not given) [ISOPROTERENOL]
Conversion (Rattus norvegicus): 0.84%

CC(C)NCC(O)c1ccc(O)c(O)c1.NCC(CC(=O)O)c1ccc(Cl)cc1.O=C(O)[C@@H]1CCCC2NCCCC21 (stereo in doubt; form 1)
Conversion (Rattus norvegicus): 2.59%

CC(C)NCC(O)c1ccc(O)c(O)c1.O=C(O)C1CCCC2NCCCC21 (stereo not given)
Conversion (Rattus norvegicus): 0.84%

CC(C)NCC(O)c1ccc(O)c(O)c1.NCC(CC(=O)O)c1ccc(Cl)cc1.O=C(O)[C@@H]1CCCC2NCCCC21 (stereo in doubt; form 3)
Conversion (Rattus norvegicus): 2.81%

CC(C)NCC(O)c1ccc(O)c(O)c1.NCC(CC(=O)O)c1ccc(Cl)cc1 (stereo not given)
Conversion (Rattus norvegicus): 2.56%

O=C(O)[C@@H]1CCCC2NCCCC21 (stereo in doubt; 3) [listing 2 of 2 here]
Binding affinity (spec bound mg-1) [1]: 28.8 | Displacement [2]: < 10% | inhibition [3]: < 5% | Displacement [4]: < 10% | Displacement [5]: < 5% | Binding affinity (spec bound mg-1) [6]: 59.1

C=C(C)[C@@H]1[C@H]2OC(=O)[C@@H]1[C@]1(O)C[C@H]3O[C@]34C(=O)O[C@H]2[C@]14C
Displacement [5]: 90%

CC(C)NCC(O)c1ccc(O)c(O)c1.NCC(CC(=O)O)c1ccc(Cl)cc1.O=C(O)[C@@H]1CCCC2NCCCC21 (stereo in doubt; form 4)
Conversion (Rattus norvegicus): 2.63%

NCCCC(=O)O
Displacement [2]: 100% | Displacement [4]: 100% | Binding affinity (spec bound mg-1) [21]: 55.4

CN1C(=O)CN=C(c2ccccc2)c2cc(Cl)ccc21
Binding affinity (spec bound mg-1) [1]: 29.3

O=C(O)[C@@H]1CCCC2NCCCC21 (stereo in doubt; form 1)
Displacement [2]: < 10% | Binding affinity (spec bound mg-1) [22]: 31.9 | Binding affinity (spec bound mg-1) [23]: 55.3 | inhibition [3]: < 5% | Displacement [4]: < 10% | Displacement [5]: < 5%
